Assay results reported in the RNAGym collection of RNA variant scans (doi:10.1126/science.aae0568).
This sample holds only a part of the variants without activity.

B1: tRNA (parent)
chain: GUUCCGUUGGCGUAAUGGUAACGCGUCUCCCUCCUAAGGAGAAGACUGCGGGUUCGAGUCCCGUACGGAACG

Variants of: B1
Test: yeast fitness relative to wild type (ratio to wild type); higher = fitter; tRNA-Arg(CCU), competitive growth, 37 C, YPD
Procedure, shortened: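 For this measurement, the tRNA-Arg(CCU) gene was varied by chemical synthesis at a 3% per-site mutation rate across 69 sites, and each variant was placed at the native genomic locus in Saccharomyces cerevisiae. The pooled strains went through a 24-hour competition in YPD at 37°C in six parallel replicates, with amplicons from start and end populations read by 100-nucleotide paired-end sequencing. Darwinian fitness relative to wild type followed from the change in each genotype's frequency. Genotypes needed ≥ 100 starting reads, and estimates < 0.5 were set to 0.5.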

Variant | yeast fitness
GUUCCGUUGGCGUAAUGGUAACGCGGCUCCCUCCUAAGGAGCAGACUGCGGGUUCGAGUCCCGUACGGAACG [U26G A42C] | 1.03
GUUCCGUUGGCGUAAUGGUAACGCGGUUCCCUCCUAAGGAGAAGACUGCCGGUUCGAGUCCCGUACGGAACG [U26G C27U G50C] | ≤ 0.5
GUUCCGUUGGCGUAAUGGUAACGCGGCUCCCUCCUUAGGAGAAGACGGCGGGUUCGAGUCCUGUACGCAACG [U26G A36U U47G C62U G68C] | ≤ 0.5
GUUCCGUUGGCGUAAUGGUAACGCGGCUCCCUCCUAAGGAGAAGGUUGCGGGGUCGAGUCCCGUAUGGUACG [U26G A45G C46U U53G C66U A69U] | 0.582
GUUCCGUUGGCGUAAUGGUAACGCGCCUCCCUCCCAAGGAGAAGACUGUGGGUUCGUGUCCCGUACGGAACG [U26C U35C C49U A57U] | 0.656
GUUCCGUUGGCGUAAUGGUAACGCGGCUCCCUCCUACGGAGGACGCUGUGGGUUCGAGUCCCGUUCGGAACG [U26G A37C A42G G44C A45G C49U A65U] | ≤ 0.5
GUUCCGUUGGCGUAAUGGUAACGCGCCUCCCUCCUAAGGAGAAGACCGCGGGUUCGAGUCCCGUACGGAACG [U26C U47C] | 0.952
GUUCCGUUGGCGUAAUGGUAACGCGCCUCCCUCCUAAGGAGAAGACUGCGGGUUCGAGGCCCGUACGGAACG [U26C U59G] | 0.862
GUUCCGUUGGCGUAAUGGUAACGCGGCUCCCUCCUAAGGAGAAGACUGCGGGUUCGAGUCCCGUGCGGAACG [U26G A65G] | 0.971
GUUCCGUUGGCGUAAUGGUAACGCGGCUCCCUCCUUAGGAGAAGACGGCGGGUUCGAGUCCCGUACGGAACG [U26G A36U U47G] | 0.626
GUUCCGUUGGCGUAAUGGUAACGCGCCUCCCUCCUAAGGAGAAGACUGCGGGCUCGAAUCCCGUACGGAACG [U26C U53C G58A] | 0.686
GUUCCGUUGGCGUAAUGGUAACGCGGCUCCCUCCUAAGGAGAGGACUGCGGGUUCGAGUCCCGUACGGAACG [U26G A43G] | 0.895
GUUCCGUUGGCGUAAUGGUAACGCGGCUCCCUCCUAAGGAGAAGACUGCGGGUUCGAGUCCCGUACGGUACG [U26G A69U] | 0.919
GUUCCGUUGGCGUAAUGGUAACGCGGUUCCCUCCUAAGGAGAAGACUGCGGGUUCGAGUCCCGUACGGAUCG [U26G C27U A70U] | ≤ 0.5
GUUCCGUUGGCGUAAUGGUAACGCGCCUCCCUCCUAAGGAGAAGACUGCGGGAUCGAGUCCCGUACGGAACG [U26C U53A] | 0.706
GUUCCGUUGGCGUAAUGGUAACGCGGGUCCCUCCUAAGGAGAAGACAGCGGGUUCGAGUCCUGUACGGAACG [U26G C27G U47A C62U] | ≤ 0.5
GUUCCGUUGGCGUAAUGGUAACGCGGGUCCCUUCUAAGCAGAAGACUGUGGGUUCGAGUCCCGUACGGAACG [U26G C27G C33U G39C C49U] | ≤ 0.5
GUUCCGUUGGCGUAAUGGUAACGCGGCUCCCUCCUAAGGAGAAGGUUGCAGGGUCGAGUCCCGUAUGGUACG [U26G A45G C46U G50A U53G C66U A69U] | ≤ 0.5
GUUCCGUUGGCGUAAUGGUAACGCGGCUCCCUCCUAAGGGGAAGACUGCGGGUUCGAGGCCAGUACGGAACG [U26G A40G U59G C62A] | ≤ 0.5

Variant | yeast fitness
GUUCCGUUGGCGUAAUGGUAACGCGGUUCCCUCCUAAGGAGAAGACUGCGGGUUCGAGUCCCGUACGGUACG [U26G C27U A69U] | 0.696
GUUCCGUUGGCGUAAUGGUAACGCGGCUCCCUCCUAAGGAGAAGUCUGCAGGUUAGAGUCCCGUACGGAACG [U26G A45U G50A C55A] | ≤ 0.5
GUUCCGUUGGCGUAAUGGUAACGCGGCUCCCUCCUAAGGAGAAGACUGCGGGUUCGAGUCCCGUACGGAACG [U26G] | 0.971
GUUCCGUUGGCGUAAUGGUAACGCGGCUAGGUCCUAAGGAGAAGACUGCGGGUUCGAGACCCGUACGGAACG [U26G C29A C30G C31G U59A] | 0.533
GUUCCGUUGGCGUAAUGGUAACGCGGCUCACUCCUAAGGAGAAGACUGCGGGUUCGAGUCCCGUACGCAACG [U26G C30A G68C] | 0.531
GUUCCGUUGGCGUAAUGGUAACGCGGCUCUCUCCUAAGGAGAAGACUGCGGAUUCGAGUCCCGUACGGAACG [U26G C30U G52A] | 0.519
GUUCCGUUGGCGUAAUGGUAACGCGGCUCCCUCCUGAGGAGAAGACUGCGGGUUCGAGUCCCGUACGGAGCG [U26G A36G A70G] | 0.652
GUUCCGUUGGCGUAAUGGUAACGCGGCUCCCUCCUGAGGAGAAGACUGCGGGUUCGAGUCCCGUACGAGACG [U26G A36G G68A A69G] | 0.626
GUUCCGUUGGCGUAAUGGUAACGCGGCUCCCUCCUAAGGAGAAGUCUGCGGGUUCGAGUCCCGUACGGAACG [U26G A45U] | 0.789
GUUCCGUUGGCGUAAUGGUAACGCGCCUCCCUCCAAAGGAGAAGACAGCGGGUACGAGUCCCGUACGGAACG [U26C U35A U47A U54A] | ≤ 0.5
GUUCCGUUGGCGUAAUGGUAACGCGGCUCCCUCCUACGGAGGACGCUGCGGGUUCGAGUCCCGUACGGAACG [U26G A37C A42G G44C A45G] | ≤ 0.5
GUUCCGUUGGCGUAAUGGUAACGCGGGUCCCACCUAAGGUGAAGACUGCGGGUUCGAGUCCCGUACGGAACG [U26G C27G U32A A40U] | ≤ 0.5
GUUCCGUUGGCGUAAUGGUAACGCGCCUCCCUCCCAAGGAGAAGACUGCCGAUUCGAGUCCCGUACGGAACG [U26C U35C G50C G52A] | ≤ 0.5
GUUCCGUUGGCGUAAUGGUAACGCGCCUCCCCCCUAAGGAGAAGACCGCAGGUUCGAGUCUCGAACGGAACG [U26C U32C U47C G50A C61U U64A] | ≤ 0.5
GUUCCGUUGGCGUAAUGGUAACGCGGCUGCCUCCUAAGGAGAAGACUGCGGGUUCGAGUCCUGUACGGAGCG [U26G C29G C62U A70G] | 0.61
GUUCCGUUGGCGUAAUGGUAACGCGGCUCCCUCCUCAGGAGAAGACUGCGGGUUCGAGUCCCGUAAGGAACG [U26G A36C C66A] | ≤ 0.5
GUUCCGUUGGCGUAAUGGUAACGCGGCUCCCUCCUAAGGAGCAGACUGCGGGUUCGAGUCUCGUACGGAACG [U26G A42C C61U] | 0.684
GUUCCGUUGGCGUAAUGGUAACGCGGCUCCCUCCUAAGGAGAAGACUGCGGGUUCGAGUCCCGUACGGACCG [U26G A70C] | 0.924
GUUCCGUUGGCGUAAUGGUAACGCGCCUCCCUCCUAAGGAGAAGACGGCCGGUUCGAGUCCCGUAAGGAACG [U26C U47G G50C C66A] | 0.685
